Reference: ChEMBL document CHEMBL2046390, “Carnosine analogues containing NO-donor substructures: synthesis, physico-chemical characterization and preliminary pharmacological profile” (Eur J Med Chem, 2012)
Activity calls are given as the source filed them. The rule behind the calls is not given here.

How the values were obtained:
[1] = Lipophilicity, log D of the compound at pH 7.4 by shake-flask method; assay type: physicochemical; details: buffer
How it was run: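 Shake-flask partition between n-octanol and phosphate buffer pH 7.4 (ionic strength 0.15 M KCl), phases presaturated 4 h. Compound about 0.1 mM in the aqueous phase; shaken about 20 min, centrifuged, aqueous concentration read by UV at 230 nm. At least 6 determinations per compound.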

[2] = Antioxidant activity against CuSO4-induced LDL oxidation measured per mg of LDL product assessed as propagation rate of the oxidation at 100 uM by spectrophotometric analysis; assay type: functional
How it was run: (§1)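 Human LDL isolated by ultracentrifugation (density 1.019-1.063 g/mL), EDTA removed by desalting, diluted in 10 mM phosphate buffer pH 7.4 to 50 μg protein/mL; compound 100 μM final. Oxidation started with 2.5 μM CuSO4 at 37 °C; conjugated dienes followed at 234 nm. Lag phase versus control; propagation rate from ΔA234 over time using ε234 = 29500 M-1 cm-1.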

[3] = system: Serum; test: Metabolic stability of the compound in human serum at 0.5 mM after 3 hrs by RP-HPLC analysis; assay type: ADME, cell-free; details: 500 µM
How it was run: (§2)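 A 10 mM aqueous stock was added to human serum preheated to 37 °C, giving 0.5 mM final, then incubated at 37 ± 0.5 °C. Aliquots were deproteinized with acetonitrile/0.1% TFA, centrifuged, filtered and analysed by RP-HPLC on C18 with diode-array detection, using methanol/20 mM sodium acetate pH 4.5–5 mM SDS mobile phase.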

[4] = system: Thoracic aorta; test: Vasodilator activity in Wistar rat endothelium-denuded thoracic aorta assessed as inhibition of L-phenylephrine-induced contraction; assay type: functional, tissue-based
How it was run: (§3)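 Rat aortic strips equilibrated 90 min, then contracted with 1 μM L-phenylephrine. Cumulative concentration-response curves were run at the plateau, with isometric recording. EC50 is the concentration giving 50% relaxation, mean of at least 5 determinations. ODQ 1 μM was added 5 min before contraction in a separate series.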

[5] = system: Thoracic aorta; test: Vasodilator activity in Wistar rat endothelium-denuded thoracic aorta assessed as inhibition of L-phenylephrine-induced contraction in presence of ODQ; assay type: functional, tissue-based; how it was run: as §3
[6] = Antioxidant activity against CuSO4-induced LDL oxidation assessed as delta-lag time at 100 uM by spectrophotometric analysis; assay type: functional; how it was run: as §1
[7] = Antioxidant activity assessed as (E)-4-hydroxy-trans-2,3-nonenal scavenging activity in phosphate buffer at pH 7.4 at 1 mM after 24 hrs by reverse-phase HPLC analysis relative to control; assay type: functional
How it was run: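 HNE 50 μM incubated with compound 1 mM in 1 mM phosphate buffer pH 7.4 at 37 °C for up to 24 h. Remaining HNE measured directly by reverse-phase HPLC. Scavenging % = 100 − (HNE left with scavenger / HNE left in control × 100).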

[8] = Half life in human serum at 0.5 mM by RP-HPLC analysis; assay type: ADME, cell-free; how it was run: as §2
[9] = system: Rattus norvegicus; test: Protection against hypoxia-induced brain damage in Wistar rat ischemia-reperfusion injury model assessed as reduction of cerebral infarct volume at 1 g/kg, iv administered at beginning of reperfusion and again after 6 hrs measured 24 hrs after reperfusion; assay type: functional, organism-based
How it was run: (§4)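 Male Wistar rats, 210–230 g, anaesthetised with Zoletil and kept at 37 °C, underwent 30 min carotid occlusion then 24 h reperfusion; n = 5 per group. Compounds in 5% DMSO given i.v. at reperfusion onset and again after 6 h. Infarct volume from 2-mm coronal brain slices stained with 2% TTC, 37 °C, 30 min. Serum TNF-α by ELISA (pg/mL); means ± SEM.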

[10] = system: Rattus norvegicus; test: Reduction of ischemia-reperfusion-induced TNFalpha level increase in Wistar rat serum at 1 g/kg, iv by ELISA; assay type: functional, organism-based; how it was run: as §4
[11] = Binding affinity to Cu2+ assessed as formation of compound-cu2+ complex formation by pH-metric technique; assay type: physicochemical
How it was run: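 Compound and CuCl2, equimolar at 1 mM in water, acidified to pH 1.8 with 0.5 N HCl, then titrated with 0.5 N KOH to pH 12.2. Run under nitrogen at 25.0 ± 0.1 °C, ionic strength 0.15 M KCl, at least three titrations. Formation constants fitted from pH-metric data.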

[12] = system: Thoracic aorta; test: Vasodilator activity in Wistar rat endothelium-denuded thoracic aorta assessed as inhibition of L-phenylephrine-induced contraction at 1 mM; assay type: functional; how it was run: as §3
[13] = system: Rattus norvegicus; test: Reduction of ischemia-reperfusion-induced TNFalpha level increase in Wistar rat serum at 500 mg/kg, iv by ELISA; assay type: functional, organism-based; parameters: dose 500 mg/kg; how it was run: as §4
[14] = system: Rattus norvegicus; test: Protection against hypoxia-induced brain damage in Wistar rat ischemia-reperfusion injury model assessed as reduction of cerebral infarct volume at 500 mg/kg, iv administered at beginning of reperfusion and again after 6 hrs measured 24 hrs after reperfusion; assay type: functional, organism-based; parameters: dose 500 mg/kg; how it was run: as §4

SMILES | logD [1] | Activity [2] [nmol/min] | Stability [3] | Activity [4] | EC50 [4] [µM] | Activity [5] | TIME [6] [h] | Activity [7] [%] | half-life at 500 µM [8] [min] | Activity [9] | Activity [10] | Activity [11] | inhibition at 1000 µM [12] [%] | Activity [13] | Activity [14]
NCCC(=O)N[C@@H](Cc1c[nH]cn1)C(=O)NCc1ccc(OCCCO[N+](=O)[O-])cc1 | -1.01 | 6.3 | Stable | Dose-dependent effect | 3 | inactive | 1.17 | 74.3 |  |  |  |  |  |  | 
NCCC(=O)N[C@@H](Cc1cnc[nH]1)C(=O)O [CARNOSINE] |  |  |  |  |  |  |  |  | 5 |  |  |  |  |  | 
NCCC(=O)N[C@@H](Cc1c[nH]cn1)C(=O)O |  |  |  | Dose-dependent effect |  |  |  |  |  | Active | inactive |  |  |  | 
CCCOc1ccc(CNC(=O)[C@H](Cc2c[nH]cn2)NC(=O)CCN)cc1 | -1.15 | 9.5 | Stable |  |  |  | 1.07 | 73.3 |  |  |  |  |  |  | 
NCCC(=O)N[C@@H](Cc1c[nH]cn1)C(=O)NC[C@@H](CO[N+](=O)[O-])O[N+](=O)[O-] | -2.33 | 5.8 | Stable | Dose-dependent effect | 169 | inactive | 1.25 | 67.2 |  |  |  | Active |  |  | 
NCCC(=O)N[C@@H](Cc1c[nH]cn1)C(=O)NCCCO[N+](=O)[O-] | -2.43 | 3.9 | Stable | Dose-dependent effect |  | inactive | 1.5 | 75.4 |  |  |  | Active | 46 |  | 
CCCNC(=O)[C@H](Cc1c[nH]cn1)NC(=O)CCN |  |  | Stable |  |  |  |  |  |  |  |  |  |  | inactive | Active
NCCC(=O)N[C@@H](Cc1c[nH]cn1)C(=O)NC[C@H](CO[N+](=O)[O-])O[N+](=O)[O-] | -2.19 | 5.8 | Stable | Dose-dependent effect | 70 | inactive | 1.47 | 77.6 |  |  |  | Active |  | Active | Active
